According to ChEMBL document CHEMBL3352796, “Enantioselective Synthesis and Profiling of Two Novel Diazabicyclooctanone β-Lactamase Inhibitors” (ACS Med Chem Lett, 2014):

Columns and labels:
[1] = Hydrolytic solution stability in pH 7.4 aqueous phosphate buffer at 70 degC by HPLC-UV method; type: physicochemical
Method in brief: (§1)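 Compound held in aqueous phosphate buffer, pH 7.4, at 37 °C or 70 °C. Hydrolytic stability is reported as half-life in hours.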

[2] = system: Klebsiella pneumoniae; assay: Inhibition of Klebsiella pneumoniae CTX-M-15 pre-incubated with enzyme for 5 mins before nitrocefin substrate addition by colorimetric assay
[3] = Inhibition of Enterobacter cloacae KPC-2 pre-incubated with enzyme for 5 mins before nitrocefin substrate addition by colorimetric assay
[4] = Inhibition of Pseudomonas aeruginosa AmpC pre-incubated with enzyme for 5 mins before nitrocefin substrate addition by colorimetric assay
[5] = system: Klebsiella pneumoniae; assay: Inhibition of Klebsiella pneumoniae OXA-48 pre-incubated with enzyme for 5 mins before nitrocefin substrate addition by colorimetric assay
[6] = Hydrolytic solution stability in pH 7.4 aqueous phosphate buffer at 37 degC by HPLC-UV method; type: physicochemical; method in brief: as §1

half-life [1] [h]	IC50 [2] [µM]	IC50 [3] [µM]	IC50 [4] [µM]	IC50 [5] [µM]	half-life [6] [h]	Compound
> 264	0.48	6.7	2	28		NC(=O)[C@@H]1[C@H]2C[C@H]2[C@@H]2CN1C(=O)N2OS(=O)(=O)[O-].[Na+]
8.2	0.14	0.85	4.5	1.3	112	NC(=O)[C@@H]1[C@@H]2C[C@@H]2[C@@H]2CN1C(=O)N2OS(=O)(=O)[O-].[Na+]

Compound	half-life [1] [h]	IC50 [2] [µM]	IC50 [3] [µM]	IC50 [4] [µM]	IC50 [5] [µM]	half-life [6] [h]
C[C@]1(Cn2ccnn2)[C@H](C(=O)O)N2C(=O)C[C@H]2S1(=O)=O [TAZOBACTAM]	7.7	< 0.007	39	3.4	3.6	
